Key:
[1] = molecular target: T1, Serine/threonine-protein kinase Chk1 (Homo sapiens, UniProt O14757); assay: Inhibition of human CHK1 using STK1 as substrate after 10 mins by HTRF assay
T1 sequence (O14757 whole entry): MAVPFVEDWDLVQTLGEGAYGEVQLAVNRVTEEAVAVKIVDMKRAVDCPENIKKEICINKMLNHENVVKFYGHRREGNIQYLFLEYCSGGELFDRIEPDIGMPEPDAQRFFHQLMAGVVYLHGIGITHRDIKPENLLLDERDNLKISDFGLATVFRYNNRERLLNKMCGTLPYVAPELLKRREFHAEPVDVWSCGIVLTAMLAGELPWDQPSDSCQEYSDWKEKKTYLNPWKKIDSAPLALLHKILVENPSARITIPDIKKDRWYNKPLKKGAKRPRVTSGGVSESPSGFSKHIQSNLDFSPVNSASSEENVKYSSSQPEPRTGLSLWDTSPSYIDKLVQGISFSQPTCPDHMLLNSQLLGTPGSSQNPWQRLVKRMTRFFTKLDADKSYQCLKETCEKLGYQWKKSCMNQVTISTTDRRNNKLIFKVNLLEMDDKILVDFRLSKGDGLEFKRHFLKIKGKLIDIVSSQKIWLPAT
Summary of the method: (§1)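 Human Chk1 or Chk2 was incubated with test agent over a concentration range (final DMSO 0.2%) and STK1 substrate (50 nM for Chk1, 1 µM for Chk2) in 50 mM HEPES pH 7.0 with 5 mM MgCl2 and 1 mM DTT. The reaction was started with 100 µM ATP and ran 10 min at 30 °C. It was stopped with EDTA containing Sa-XL665 and Eu(K) antibody, then held 1 h at room temperature. TR-FRET 665/620 ratio was read, minus the negative control. IC50s are means of at least three independent experiments, each in duplicate.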

[2] = organism: Homo sapiens; assay: Selectivity ratio of IC50 for human CHK1 to IC50 for human CHK2
[3] = molecular target: Serine/threonine-protein kinase Chk2 (Homo sapiens, UniProt O96017); assay: Inhibition of human Chk2 using STK1 as substrate after 10 mins by HTRF assay; summary of the method: as §1
Serine/threonine-protein kinase Chk2, sequence (O96017 whole entry): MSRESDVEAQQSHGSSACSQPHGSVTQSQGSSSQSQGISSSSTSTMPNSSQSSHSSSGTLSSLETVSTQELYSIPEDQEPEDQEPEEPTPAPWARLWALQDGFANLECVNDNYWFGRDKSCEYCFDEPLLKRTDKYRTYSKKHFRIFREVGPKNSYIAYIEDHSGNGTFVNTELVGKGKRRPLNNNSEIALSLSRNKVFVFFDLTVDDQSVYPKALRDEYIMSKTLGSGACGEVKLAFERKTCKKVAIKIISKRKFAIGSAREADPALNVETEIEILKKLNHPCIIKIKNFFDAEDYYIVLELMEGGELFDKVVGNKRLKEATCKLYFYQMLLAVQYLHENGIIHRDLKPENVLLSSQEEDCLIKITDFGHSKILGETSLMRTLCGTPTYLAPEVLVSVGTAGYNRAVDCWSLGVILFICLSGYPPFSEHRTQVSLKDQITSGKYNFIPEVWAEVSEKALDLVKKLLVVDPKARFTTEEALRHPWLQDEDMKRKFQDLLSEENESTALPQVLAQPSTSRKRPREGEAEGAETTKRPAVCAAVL

Which results are given for Nc1nc(C2=C3C(=Nc4ccccc43)C(=O)NCC2)c(O)[nH]1?
IC50 [1]: 234 nM; Ratio IC50 [2]: 29

Which IC50 [1] does the source give for CCCNC1=NC(=O)/C(=C2\CCNC(=O)c3[nH]c(-c4ccccc4)cc32)N1 here?
The IC50 was > 10000 nM.

What about the Ratio IC50 [2] of the same compound?
The Ratio IC50 was > 64.

And the IC50 [3]?
Its IC50 is 156 nM.

For O=C1N=C(NCc2ccccc2)N/C1=C1/CCNC(=O)c2[nH]c(-c3ccccc3)cc21, which IC50 [1] is on record?
The IC50 was 905 nM.

What about the Ratio IC50 [2] of the same compound?
The Ratio IC50 was 32.

And the IC50 [3]?
Its IC50 is 28 nM.

Which IC50 [1] does the source give for NC1=NC(=O)/C(=C2\CCNC(=O)c3[nH]c(-c4ccccc4)cc32)N1 here?
Its IC50 is 1310 nM.

And the Ratio IC50 [2]?
Its Ratio IC50 is 66.

And the IC50 [3]?
The IC50 was 20 nM.

How did the Ratio IC50 [2] turn out when NC1=N/C(=C2/CCNC(=O)c3[nH]ccc32)C(=O)N1 was run?
The Ratio IC50 was 4.

How did the IC50 [1] turn out when COc1ccc(CNC2=NC(=O)/C(=C3\CCNC(=O)c4[nH]c(-c5ccccc5)cc43)N2)cc1 was run?
The IC50 was > 10000 nM.

What about the Ratio IC50 [2] of the same compound?
Its Ratio IC50 is > 17.

What about the IC50 [3] of the same compound?
The IC50 was 588 nM.

Which IC50 [1] does the source give for COc1ccc(-c2cc3c([nH]2)C(=O)NCC/C3=C2/NC(N)=NC2=O)cc1 here?
Its IC50 is 867 nM.

What about the Ratio IC50 [2] of the same compound?
The Ratio IC50 was 62.

And the IC50 [3]?
Its IC50 is 14 nM.

How did the IC50 [1] turn out when CCOC(=O)CCNC1=NC(=O)/C(=C2\CCNC(=O)c3[nH]c(-c4ccccc4)cc32)N1 was run?
Its IC50 is > 10000 nM.

What about the Ratio IC50 [2] of the same compound?
Its Ratio IC50 is > 36.

And the IC50 [3]?
Its IC50 is 277 nM.

Which IC50 [1] does the source give for O=C1N=C(NC2CCCCC2)N/C1=C1/CCNC(=O)c2[nH]c(-c3ccccc3)cc21 here?
The IC50 was > 10000 nM.

And the Ratio IC50 [2]?
The Ratio IC50 was > 7.

And the IC50 [3]?
Its IC50 is 1530 nM.

Which IC50 [1] does the source give for COc1ccc(-c2cc3c([nH]2)C(=O)NCC/C3=C2/NC(N)=NC2=O)cc1OC here?
The IC50 was 1550 nM.

And the Ratio IC50 [2]?
The Ratio IC50 was 111.

What about the IC50 [3] of the same compound?
Its IC50 is 14 nM.

For CNC1=NC(=O)/C(=C2\CCNC(=O)c3[nH]c(-c4ccccc4)cc32)N1, which IC50 [1] is on record?
The IC50 was 6560 nM.

And the Ratio IC50 [2]?
The Ratio IC50 was 38.

And the IC50 [3]?
Its IC50 is 171 nM.

Reference: ChEMBL document CHEMBL1944635, “Synthesis and evaluation of debromohymenialdisine-derived Chk2 inhibitors” (Bioorg Med Chem, 2012)
